Here are results for six compounds from ChEMBL document CHEMBL1130250, “NAcSDKP analogues resistant to angiotensin-converting enzyme” (J Med Chem, 1997).

Experiment [1] deals with T1, Angiotensin-converting enzyme (Oryctolagus cuniculus) (UniProt P12822).
T1 sequence (whole entry): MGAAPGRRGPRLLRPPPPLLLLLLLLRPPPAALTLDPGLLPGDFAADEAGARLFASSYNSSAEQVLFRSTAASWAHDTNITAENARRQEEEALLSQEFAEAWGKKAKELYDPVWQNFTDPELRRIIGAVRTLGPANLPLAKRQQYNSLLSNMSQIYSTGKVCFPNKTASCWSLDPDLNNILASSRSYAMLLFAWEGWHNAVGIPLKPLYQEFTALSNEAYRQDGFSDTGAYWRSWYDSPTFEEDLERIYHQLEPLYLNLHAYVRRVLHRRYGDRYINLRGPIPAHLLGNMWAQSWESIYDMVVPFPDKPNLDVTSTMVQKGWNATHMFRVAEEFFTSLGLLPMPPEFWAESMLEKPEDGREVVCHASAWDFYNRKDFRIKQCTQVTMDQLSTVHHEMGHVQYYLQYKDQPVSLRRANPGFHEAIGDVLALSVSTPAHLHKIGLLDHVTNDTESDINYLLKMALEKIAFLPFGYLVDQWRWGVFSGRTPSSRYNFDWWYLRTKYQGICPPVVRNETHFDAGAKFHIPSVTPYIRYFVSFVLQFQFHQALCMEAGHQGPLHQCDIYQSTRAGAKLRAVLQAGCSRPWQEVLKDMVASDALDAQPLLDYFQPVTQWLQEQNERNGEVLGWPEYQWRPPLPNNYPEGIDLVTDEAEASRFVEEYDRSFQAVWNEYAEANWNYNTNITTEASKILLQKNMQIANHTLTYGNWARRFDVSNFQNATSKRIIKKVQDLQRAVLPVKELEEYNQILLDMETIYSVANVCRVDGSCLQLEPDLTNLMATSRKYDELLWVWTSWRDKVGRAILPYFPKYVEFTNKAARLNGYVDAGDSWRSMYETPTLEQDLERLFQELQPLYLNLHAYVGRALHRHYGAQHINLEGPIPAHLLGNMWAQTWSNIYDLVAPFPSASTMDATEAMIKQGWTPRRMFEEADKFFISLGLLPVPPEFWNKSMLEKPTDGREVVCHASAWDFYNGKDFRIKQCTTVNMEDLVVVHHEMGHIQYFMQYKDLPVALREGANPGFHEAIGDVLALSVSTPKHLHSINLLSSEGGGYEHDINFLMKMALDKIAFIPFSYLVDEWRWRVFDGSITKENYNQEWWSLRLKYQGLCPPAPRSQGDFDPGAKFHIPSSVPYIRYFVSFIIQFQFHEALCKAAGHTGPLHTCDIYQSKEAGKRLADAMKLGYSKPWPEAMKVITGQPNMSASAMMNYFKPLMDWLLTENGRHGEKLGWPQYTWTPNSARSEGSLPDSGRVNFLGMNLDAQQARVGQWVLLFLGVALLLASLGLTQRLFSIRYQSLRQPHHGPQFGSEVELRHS
The experiment is described as follows: In vitro stability of compound (50 uM) to inhibit NAcSDKP hydrolysis by rabbit lung Angiotensin I converting enzyme after 30 minutes incubation. The essentials:
(§1)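 Rabbit lung ACE (0.1 unit/mL final) in Tris-maleate buffer pH 7 (100 mM Tris, 50 mM NaCl, 10^-5 M ZnSO4). Analogue (final 0.5, 5 or 50 µM) preincubated with enzyme 30 min at 37 °C. NAcSD[3H]KP (tritium on lysine side chain) plus cold peptide, 5 µM final, then added for 30 min at 37 °C. Frozen at -80 °C and run on high-voltage paper electrophoresis. Residual labelled substrate radioactivity compared with t=0. Duplicates, mean of two experiments.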

Experiment [2] addresses T1, Angiotensin-converting enzyme (Oryctolagus cuniculus). The experiment is described as follows: In vitro stability of compound (0.5 uM) to inhibit NAcSDKP hydrolysis by rabbit lung Angiotensin I converting enzyme after 30 minutes incubation. The essentials: as §1
Experiment [3] shares this target. The experiment can be described thus: In vitro stability of compound toward enzymatic degradation by rabbit lung Angiotensin I converting enzyme after 24 hr incubation. The method in brief: (§2)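 Degradation assay: rabbit lung ACE preincubated 30 min at 37 °C in Tris-maleate pH 7 (100 mM Tris, 50 mM NaCl, 10^-5 M ZnSO4). Peptide then added at 50 µM final with enzyme at 0.1 unit/mL, 37 °C for 30 min or 24 h. Stopped with 1% TFA, then RP-HPLC at 215 nm. Residual intact peptide read from peak area against t=0 and a 5-50 calibration curve. Mean of two experiments in triplicate.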

For experiment [4] the target is unchanged. The experiment can be described thus: In vitro stability of compound (5 uM) to inhibit NAcSDKP hydrolysis by rabbit lung Angiotensin I converting enzyme after 30 minutes incubation. The method in brief:
as §1

Experiment [5] shares this target. The experiment can be described thus: In vitro stability of compound toward enzymatic degradation by rabbit lung Angiotensin I converting enzyme after 30 minutes incubation. The essentials: as §2
Experiment [6] shares this target. The experiment can be described thus: In vitro stability of compound (51 uM) to inhibit NAcSDKP hydrolysis by rabbit lung Angiotensin I converting enzyme after 30 minutes incubation. The method in brief:
as §1

Peptide text beside a SMILES is read from it. * marks the point of attachment. Pyrrolidide = C1CCN(*)C1

On to `CC(=O)N[C@@H](CO)C(=O)N[C@@H](CC(=O)O)C(=O)N[C@@H](CCCCN)CN1CCC[C@H]1C(=O)O`, for which the Residual peptide in experiment [1] turned out to be 50.3%; in experiment [2], 47.3%; in experiment [3], 99.4%; in experiment [4] it was 48.8%; in experiment [5] it was 99.7%.

With `CC(=O)N[C@@H](CO)C(=O)N[C@@H](CC(=O)O)C(=O)N[C@@H](CCCCN)C(=O)N1CCC[C@H]1C(=O)O` (Ac-SDKP-OH), the Residual peptide in experiment [5] worked out at 43.6%.

With `CC(=O)N[C@@H](CO)C(=O)N[C@@H](CC(=O)O)C(=O)N[C@@H](CCCCN)C(=O)N1CCCC1` (Ac-Ser-Asp-Lys-Pyrrolidide), the values for the Residual peptide in experiment [3] and in experiment [5] were 0% and 36.2%, respectively.

Regarding `CC(=O)N[C@@H](CO)C(=O)N[C@H](CN[C@@H](CCCCN)C(=O)N1CCC[C@H]1C(=O)O)CC(=O)O`, the Residual peptide in experiment [1] was determined as 41.7%; in experiment [2], 46%; in experiment [3], 100%; in experiment [4] it was 49.3%; in experiment [5] it was 100%.

`CC(=O)N[C@@H](CO)CN[C@@H](CC(=O)O)C(=O)N[C@@H](CCCCN)C(=O)N1CCC[C@H]1C(=O)O`: the Residual peptide in experiment [1] is 46.7%; in experiment [2], 46.9%; in experiment [3] it was 97.6%; in experiment [6] it was 54%; in experiment [5], 99.7%.

Consider `CC(=O)N[C@@H](CO)C(=O)N[C@@H](CC(=O)O)C(=O)N[C@@H](CCCCN)C(=O)N1CCC[C@H]1C(N)=O` (Ac-SDKP-NH2), for which the Residual peptide in experiment [1] is 49.7%; in experiment [2], 46%; in experiment [3] it was 96.7%; in experiment [4] it was 50.1%; in experiment [5], 99.9%.
